One data set concerns Mus musculus. Kind of data set: Protection against TNFalpha/Z-VAD-fmk-induced C57BL/6J mouse model of systemic inflammatory response syndrome at 5 mg/kg, po administered via gavage 2 hrs prior to Z-VAD-fmk addition for 15 mins followed by TNFalpha stimulation for 1 hr and subsequent Z-VAD-fmk addition meaured up to 50 hrs post TNFalpha stimulation relative to control. Type of data set: functional. In short, it runs like this:
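Overnight-fasted C57BL/6 female mice, n=10 per group. Test compound was given by oral gavage 2 h before mTNF-α. z-VAD-fmk (180 µg) was injected ip, then 15 min later mTNF-α in endotoxin-free PBS was injected iv (400 µg/kg). A second z-VAD-fmk dose (70 µg) was given ip 1 h after TNF. Body temperature and survival were followed against vehicle. One-way ANOVA was used.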

Data set [1] in a line: Apparent volume of distribution at steady state in Sprague-Dawley rat at 1 mg/kg, iv by LC-tandem mass spectrometry analysis. Type of data set: ADME, organism-based. Particulars: in vivo, read-out: Vdss(app). In short, it runs like this: (§1)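 Male Sprague-Dawley rats dosed once i.v. at 1 mg/kg or intragastrically at 5 mg/kg. Compound dissolved in 5% DMSO, 10% Tween 80, 75% physiological saline at 0.2 and 1 mg/mL. Blood taken at several time points, plasma spun at 4 °C, stored at -80 °C, assayed by LC/MS/MS. Parameters from individual animals by noncompartmental analysis.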

A short description of data set [2]: Oral bioavailability in Sprague-Dawley rat at 5 mg/kg by LC-tandem mass spectrometry analysis. The data set is classed as ADME, organism-based. Particulars: in vivo. In short, it runs like this: as §1
The nature of data set [3]: AUC (0 to t) in Sprague-Dawley rat at 1 mg/kg, iv by LC-tandem mass spectrometry analysis. Type of data set: ADME, organism-based. The settings on record: in vivo. In short, it runs like this:
as §1

The results in this text go back to ChEMBL document CHEMBL4406794, “N-(7-Cyano-6-(4-fluoro-3-(2-(3-(trifluoromethyl)phenyl)acetamido)phenoxy)benzo[d]thiazol-2-yl)cyclopropanecarboxamide (TAK-632) Analogues as Novel Necroptosis Inhibitors by Targeting Receptor-Interacting Protein Kinase 3 (RIPK3): Synthesis, Structure-Activity Relationships, and in Vivo Efficacy” (J Med Chem, 2019).

Usually bioavailability stands for the share of a dose that reaches the circulation, judged against a reference dose that is usually intravenous. The low end stands for little systemic uptake, the high end for much systemic uptake. One may read the AUC(0-t) as exposure summed from dosing to a finite time, without extrapolation to infinity. Low readings indicate less exposure, high ones more exposure. `O=C(Nc1cccc(Br)c1)Nc1cc(Oc2ccc3nc(NC(=O)C4CC4)sc3c2)ccc1F` displayed an Activity in the data set with Mus musculus of 90%. For the same compound, the Vd in data set [1] was 3.49 L/kg. Also, the bioavailability in data set [2] amounted to 25.2%. Moreover, the AUC(0-t) in data set [3] is 5560 ng·h/mL.
